Measured values: ChEMBL document CHEMBL1140447, “Synthesis and antimuscarinic properties of quinuclidin-3-yl 1,2,3,4-tetrahydroisoquinoline-2-carboxylate derivatives as novel muscarinic receptor antagonists” (J Med Chem, 2005)
pKi: −log10 of the molar value. Where “and” joins values, the source holds several entries; their conditions need not be identical. Identical values can stand only once.

What was measured:
[1] = target: T1, Muscarinic acetylcholine receptor M2 (Rattus norvegicus, UniProt P10980); experiment: Binding affinity for rat heart muscarinic acetylcholine receptor M2 using [3H]quinuclidinyl benzilate
T1 sequence (P10980 whole entry): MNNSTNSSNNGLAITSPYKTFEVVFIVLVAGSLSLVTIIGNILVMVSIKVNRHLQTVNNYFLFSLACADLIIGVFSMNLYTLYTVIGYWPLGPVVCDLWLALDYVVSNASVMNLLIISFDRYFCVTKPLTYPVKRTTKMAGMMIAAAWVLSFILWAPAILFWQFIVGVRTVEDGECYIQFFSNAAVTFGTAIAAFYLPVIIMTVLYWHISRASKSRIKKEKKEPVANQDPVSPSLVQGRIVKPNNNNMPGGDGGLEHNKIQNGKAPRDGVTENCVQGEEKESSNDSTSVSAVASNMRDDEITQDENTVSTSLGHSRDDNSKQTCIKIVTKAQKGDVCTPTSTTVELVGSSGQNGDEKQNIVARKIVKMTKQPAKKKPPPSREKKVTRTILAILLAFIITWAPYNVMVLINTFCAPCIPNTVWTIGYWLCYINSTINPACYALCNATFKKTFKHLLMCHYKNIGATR

[2] = system: Rattus norvegicus; experiment: Intravenous dose required to inhibit oxotremorine induced salivary secretion in urethane ([…] i.p.) anesthetized male wistar rats; assay type: functional; conditions: for ED50: Rattus norvegicus, read-out: ID50 (the source's name)
[3] = system: Rattus norvegicus; experiment: Intravenous dose required to inhibit rhythmic contraction of urinary bladder in urethane (1.0 g/kg s.c.) anesthetized female wistar rats; assay type: functional
How it was run: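 Each rat received escalating intravenous doses, giving a dose–response curve per animal. The fall in intravesical pressure was read 5–10 min after each dose. ED30 is the dose that cut peak intravesical pressure by 30%. Values are means ± SEM.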

[4] = species: Rattus norvegicus; experiment: Selectivity index calculated as ID50/ED30
[5] = system: Rattus norvegicus; experiment: M1 antagonism measured as effect (i.v.) on McN-A343 induced pressor response in pithed rats; assay type: functional; conditions: iv, read-out: ID50 (the source's name)
How it was run: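 Compounds were given iv 15 min before McN-A343 (3 μmol/kg iv) in pithed rats, with the pressor response recorded.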

[6] = system: Rattus norvegicus; experiment: M2 antagonism measured as effect (i.v.) on oxotremorine induced bradycardia in pithed rats; assay type: functional
How it was run: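 Bradycardia was evoked in pithed rats by an iv oxotremorine dose–response challenge, with compounds given 15 min beforehand. DR10 is the compound dose that shifts the oxotremorine curve 10-fold to the right. Values are reported with 95% confidence limits.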

[7] = Rattus norvegicus, read-out: ED30

Row | Structure (SMILES) | pKi [1] | ED50 [2] | ED30 [3, 7] | further results
1 | O=C(O[C@H]1CN2CCC1CC2)N1CCc2ccccc2[C@H]1c1ccccc1 | 8.06 | 0.12 mg/kg | 0.036 mg/kg | 
2 | O=C(NC(c1ccccc1)c1ccccc1)OC1CN2CCC1CC2 (configuration not stated) | 8.17 |  |  | 
3 | O=C(O[C@H]1CN2CCC1CC2)N1CC(O)c2ccccc2C1c1ccccc1 (some centres not stated) | 5.74 and 6.32 |  |  | 
4 | O=C(O[C@H]1CN2CCC1CC2)N1Cc2ccccc2C(c2ccccc2)C1 (some centres not stated) | < 6.00 |  |  | 
5 | O=C(O[C@H]1CN2CCC1CC2)N1Cc2ccccc2C1c1ccccc1 (some centres not stated) | 6.36 |  |  | 
6 | O=C(O[C@H]1CN2CCC1CC2)N1CCc2ccccc2C1c1cccs1 (some centres not stated) | 7.89 and 7.03 |  |  | 
7 | O=C(O[C@H]1CN2CCC1CC2)N1CCc2ccccc2C1C1CCCCC1 (some centres not stated) | 7.66 and 7.41 |  |  | 
8 | O=C(O[C@H]1CN2CCC1CC2)N1CCc2ccccc2C1c1ccccc1 (some centres not stated) | 7.55 |  |  | 
9 | O=C(O[C@@H]1CN2CCC1CC2)N1CCc2ccccc2[C@H]1c1ccccc1 | 5.80 |  |  | 
10 | O=C(O[C@@H]1CN2CCC1CC2)N1CCc2ccccc2[C@@H]1c1ccccc1 | 5.46 |  |  | 
11 | O=C(O[C@H]1CN2CCC1CC2)N1C[C@H](O)c2ccccc2[C@H]1c1ccccc1 | 5.77 |  |  | 
12 | O=C(O[C@H]1CN2CCC1CC2)N1C[C@@H](O)c2ccccc2[C@@H]1c1ccccc1 | 6.07 |  |  | 
13 | O=C(O[C@H]1CN2CCC1CC2)N1CCc2ccccc2C1c1ccsc1 (single isomer, unassigned; 12a) | 7.82 | 0.11 mg/kg | 0.016 mg/kg | 
14 | O=C(O[C@H]1CN2CCC1CC2)N1CCc2ccccc2C1c1ccsc1 (single isomer, unassigned; 12b) | 6.96 | 1.3 mg/kg | 0.24 mg/kg | 
15 | NC(=O)C(c1ccccc1)(c1ccccc1)[C@@H]1CCN(CCc2ccc3c(c2)CCO3)C1 [DARIFENACIN] |  | 0.11 mg/kg | 0.058 mg/kg | Selectivity index [4]: 1.9
16 | CCN(CC)CC#CCOC(=O)C(O)(c1ccccc1)C1CCCCC1 (configuration not stated) [OXYBUTYNIN] |  | 0.17 mg/kg | 0.2 mg/kg | ID50 [2]: 0.17 mg/kg; ED50 [5]: 1.1 mg/kg; DR10 [6]: 1.6 mg/kg; ED30 [3]: 0.2 mg/kg
17 | O=C(O[C@H]1CN2CCC1CC2)N1CCc2ccccc2[C@@H]1c1ccccc1 [SOLIFENACIN] | 6.92 | 2.1 mg/kg | 0.18 mg/kg | ED50 [5]: 2.8 mg/kg; DR10 [6]: 4.2 mg/kg
18 | Cc1ccc(O)c([C@H](CCN(C(C)C)C(C)C)c2ccccc2)c1 [TOLTERODINE] |  | 0.26 mg/kg | 0.06 mg/kg | Selectivity index [4]: 4.3
